From ChEMBL document CHEMBL5108061, “Lectin-Targeted Prodrugs Activated by Pseudomonas aeruginosa for Self-Destructive Antibiotic Release” (J Med Chem, 2022)
Values after ≈ are worked out from the molar mass of the structure shown.

Tests used:
[1] = system: Pseudomonas aeruginosa; assay: Antibacterial activity against Pseudomonas aeruginosa PA14 assessed inhibition of bacterial growth incubated for 18 to 20 hrs by broth microdilution method; assay type: functional; conditions: time 18-20 hrs
Outline: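 Broth microdilution per EUCAST in Müller-Hinton broth II, no matrix preincubation. […] Inoculum from overnight LB-agar colonies adjusted to OD600 0.08–0.13, diluted 1:100, final 5 × 10^5 cfu/mL.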

[2] = system: Pseudomonas aeruginosa; assay: (§1) Antibacterial activity against Pseudomonas aeruginosa PA14 assessed inhibition of bacterial growth preincubated for 3 hrs in matrix containing human blood plasma spiked with fresh LB medium in PBS followed by overnight grown bacterial culture addition incubated for 18 to 20 hrs by broth microdilution method; assay type: functional; conditions: time 21-23 hrs
Outline: (§2)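 Prodrug serial dilutions in PBS/20% DMSO (1 mM to 1.9 μM) were diluted about 1:20 into matrix. Matrices: plasma 5 mL + PA14 LB-culture sterile filtrate 1 mL + PBS 4 mL; filtrate 1 mL + PBS 9 mL; PBS alone; plasma 5 mL + LB 1 mL + PBS 4 mL. Preincubation was 3 h at 37 °C, or <10 min at room temperature.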

[3] = molecular target: Elastase (Pseudomonas aeruginosa (strain ATCC 15692 / PAO1 / 1C / PRS 101 / LMG12228), UniProt P14756); assay: Prodrug activation assessed as LasB-mediated drug release in Pseudomonas aeruginosa PA14 cell supernatant in presence of human blood plasma and measured for 3 hrs by HPLC-MS analysis; assay type: cell-free
Sequence of Elastase (P14756 whole entry): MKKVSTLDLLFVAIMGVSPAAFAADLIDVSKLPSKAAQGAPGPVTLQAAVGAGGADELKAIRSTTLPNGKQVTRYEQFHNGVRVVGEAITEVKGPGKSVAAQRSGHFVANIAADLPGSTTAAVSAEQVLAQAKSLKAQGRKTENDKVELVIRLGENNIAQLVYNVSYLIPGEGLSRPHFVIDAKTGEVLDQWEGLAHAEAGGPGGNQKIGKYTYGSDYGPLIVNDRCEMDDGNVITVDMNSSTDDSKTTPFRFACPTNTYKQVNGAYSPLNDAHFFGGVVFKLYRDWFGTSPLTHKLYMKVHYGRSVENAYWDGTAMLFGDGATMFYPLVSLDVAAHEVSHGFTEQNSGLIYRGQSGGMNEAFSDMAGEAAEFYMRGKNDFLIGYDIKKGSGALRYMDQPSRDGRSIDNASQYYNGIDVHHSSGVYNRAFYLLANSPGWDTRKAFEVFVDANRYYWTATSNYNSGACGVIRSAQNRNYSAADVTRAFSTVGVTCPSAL

[4] = system: Pseudomonas aeruginosa; assay: as §1, with “Pseudomonas aeruginosa cell culture supernatant” for “human blood plasma spiked with fresh LB medium”, “PBS buffer” for “PBS”; assay type: functional; conditions: time 21-23 hrs; outline: as §2
[5] = system: Pseudomonas aeruginosa; assay: as §1, with “containing 50%” for “containing”, “and 10% Pseudomonas aeruginosa cell culture supernatant” for “spiked with fresh LB medium”; assay type: functional; conditions: time 21-23 hrs; outline: as §2
[6] = Stability of compound in human blood plasma spiked with Pseudomonas aeruginosa PA14 matrix assessed as hydrolysis of prodrug and measured upto 3 hrs by HPLC-MS/MS analysis; assay type: ADME, cell-free
[7] = system: Pseudomonas aeruginosa; assay: Antibacterial activity against Pseudomonas aeruginosa PA14 assessed inhibition of bacterial growth preincubated for 3 hrs in PBS buffer followed by overnight grown bacterial culture addition incubated for 18 to 20 hrs by broth microdilution method; assay type: functional; conditions: time 21-23 hrs; outline: as §2
[8] = molecular target: T1, PA-I galactophilic lectin (Pseudomonas aeruginosa (strain ATCC 15692 / PAO1 / 1C / PRS 101 / LMG12228), UniProt Q05097); assay: Competitive binding affinity to recombinant Pseudomonas aeruginosa LecA expressed in Escherichia coli BL21(DE3) incubated for 30 to 60 mins by fluorescent polarization assay
T1 sequence (Q05097 whole entry): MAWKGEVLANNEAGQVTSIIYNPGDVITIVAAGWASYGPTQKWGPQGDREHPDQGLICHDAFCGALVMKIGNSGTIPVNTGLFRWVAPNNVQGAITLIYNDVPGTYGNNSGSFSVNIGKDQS
Outline: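 Recombinant LecA (E. coli BL21(DE3), galactosyl-sepharose purified) at 40 μM with 20 nM fluorescein-galactoside reporter in TBS/Ca pH 7.4; compounds serially diluted with 30% DMSO co-solvent, technical triplicates; 30–60 min at 22 °C; fluorescence polarization (ex 485/em 535); four-parameter fit with plateaus fixed by pNP-β-D-Gal control; ≥3 independent experiments.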

[9] = system: Pseudomonas aeruginosa; assay: as §1, with “10 mins” for “3 hrs”; assay type: functional; outline: as §2
[10] = system: Pseudomonas aeruginosa; assay: as §1, with “10 mins” for “3 hrs”, “Pseudomonas aeruginosa cell culture supernatant” for “fresh LB medium”, “PBS buffer” for “PBS”; assay type: functional; outline: as §2
[11] = system: Pseudomonas aeruginosa; assay: as §1, with “Pseudomonas aeruginosa cell culture supernatant” for “fresh LB medium”, “PBS buffer” for “PBS”; assay type: functional; outline: as §2
[12] = system: Pseudomonas aeruginosa; assay: Antibacterial activity against Pseudomonas aeruginosa PA14 assessed inhibition of bacterial growth preincubated for 10 mins in PBS buffer followed by overnight grown bacterial culture addition incubated for 18 to 20 hrs by broth microdilution method; assay type: functional; outline: as §2
[13] = Stability in mouse plasma assessed as half life at 1 uM and measured upto 240 mins by HPLC-MS/MS analysis; assay type: ADME, cell-free; conditions: 4 h
Outline: (§3)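 Compound at 1 μM final in prewarmed mouse or human plasma (pH 7.4), 37 °C, sampled at 0–240 min; extracted with acetonitrile containing caffeine internal standard; HPLC-MS/MS, peak area normalized to internal standard and time 0; procaine and procainamide controls; ≥3 independent repeats.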

[14] = system: A549; assay: Cytotoxicity against human A549 cells assessed as reduction in cell viability incubated for 24 hrs by MTT assay
[15] = Protein binding in human plasma at 1 uM incubated for incubated for 2 hrs by HPLC-MS/MS analysis; assay type: ADME, cell-free
Outline: (§4)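 Rapid equilibrium dialysis; compound at 1 μM final in pooled CD-1 mouse plasma or pooled mixed-gender human plasma, dialysed against buffer; naproxen as high-binding control.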

[16] = Stability in human plasma assessed as half life at 1 uM and measured upto 240 mins by HPLC-MS/MS analysis; assay type: ADME, cell-free; conditions: 4 h; outline: as §3
[17] = molecular target: Fucose-binding lectin PA-IIL (Pseudomonas aeruginosa (strain ATCC 15692 / DSM 22644 / CIP 104116 / JCM14847 / LMG 12228 / 1C / PRS 101 / PAO1), UniProt Q9HYN5); assay: Competitive binding affinity to recombinant Pseudomonas aeruginosa PAO1 LecB expressed in Escherichia coli BL21(DE3) incubated for 4 to 8 hrs by fluorescent polarization assay
Sequence of Fucose-binding lectin PA-IIL (Q9HYN5 whole entry): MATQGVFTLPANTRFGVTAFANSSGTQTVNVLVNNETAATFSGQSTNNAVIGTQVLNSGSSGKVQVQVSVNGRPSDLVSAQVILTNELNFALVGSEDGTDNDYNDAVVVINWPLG

[18] = Drug uptake in human A549 cells assessed as intracellular accumulation at 10 ug/ml incubated for 15 to 60 mins by HPLC-MS/MS analysis; assay type: ADME, cell-based; conditions: time 15-60 min, dose 10 µg/ml
Outline: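 A549 cells grown to 95% confluence in DMEM/10% FCS, exposed to 10 μg/mL compound for 15, 30 and 60 min at 37 °C; washed twice with PBS, lysed in MeOH; medium, washes and extracts extracted with MeOH containing caffeine internal standard and quantified by HPLC-MS/MS against calibration/QC samples; technical duplicates, two biological replicates.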

[19] = Protein binding in CD-1 mouse plasma at 1 uM incubated for incubated for 2 hrs by HPLC-MS/MS analysis; assay type: ADME, cell-free; outline: as §4

Structure (SMILES) | MIC [1] [µM] | MIC [2] [µM] | Drug metabolism [3] | MIC [4] [µM] | MIC [5] [µM] | Stability [6] | MIC [7] [µM] | IC50 [8] [µM] | MIC [9] [µM] | MIC [10] [µM] | MIC [11] [µM] | MIC [12] [µM] | t1/2 [13] [h] | IC50 [14] [µM] | PPB [15] [%] | t1/2 [16] [h] | IC50 [17] [µM] | Drug uptake [18] [ng/mL] | PPB [19] [%]
NC[C@@H]1CCN(c2cc3c(cc2F)c(=O)c(C(=O)O)cn3C2CC2)C1 | 0.29 (≈ 0.1 µg/mL) | – | – | – | – | – | – | – | – | – | – | – | – | – | – | – | – | – | –
CC(C)C[C@H](NC(=O)CNC(=O)[C@H](C)NC(=O)c1ccc(S[C@@H]2O[C@H](CO)[C@H](O)[C@H](O)[C@H]2O)cc1)C(=O)N[C@@H](C)C(=O)NC[C@@H]1CCN(c2cc3c(cc2F)c(=O)c(C(=O)O)cn3C2CC2)C1 | – | 12.5 (≈ 12 µg/mL) | Metabolite_Detected | 1.56 (≈ 1.49 µg/mL) | 1.56 (≈ 1.49 µg/mL) | Stable | > 25 | 28 | > 25 | 3.13 (≈ 2.99 µg/mL) | 1.56 (≈ 1.49 µg/mL) | > 25 | – | – | – | – | – | – | –
CC(C)C[C@H](NC(=O)CNC(=O)[C@H](C)NC(=O)c1ccc(S[C@@H]2O[C@H](CO)[C@H](O)[C@H](O)[C@H]2O)cc1)C(=O)N[C@@H](C)C(=O)N1CCN(c2cc3c(cc2F)c(=O)c(C(=O)O)cn3C2CC2)CC1 | – | ≥ 25 | Metabolite_Notdetected | ≥ 25 | ≥ 25 | Stable | > 25 | 31.7 | > 25 | ≥ 25 | ≥ 25 | > 25 | – | – | – | – | – | – | –
CC(C)C[C@H](NC(=O)CNC(=O)[C@H](C)NC(=O)c1ccc(S(=O)(=O)NC[C@H]2O[C@@H](C)[C@@H](O)[C@@H](O)[C@@H]2O)cc1)C(=O)N[C@@H](C)C(=O)N[C@H]1CCN(c2cc3c(cc2F)c(=O)c(C(=O)O)cn3C2CC2)C1 | – | 0.78 (≈ 0.77 µg/mL) | Metabolite_Detected | 0.39 (≈ 0.385 µg/mL) | 0.1 (≈ 0.0987 µg/mL) | Stable | > 25 | – | ≥ 25 | 0.78 (≈ 0.77 µg/mL) | 1.56 (≈ 1.54 µg/mL) | > 25 | 1.23 | > 50 | 51.1 | 2.25 | 3.59 | 55 | 30.1
CC(C)C[C@H](NC(=O)CNC(=O)[C@H](C)NC(=O)c1ccc(S(=O)(=O)NC[C@H]2O[C@@H](C)[C@@H](O)[C@@H](O)[C@@H]2O)cc1)C(=O)N[C@@H](C)C(=O)NC[C@@H]1CCN(c2cc3c(cc2F)c(=O)c(C(=O)O)cn3C2CC2)C1 | – | 12.5 (≈ 12.5 µg/mL) | Metabolite_Detected | 1.56 (≈ 1.56 µg/mL) | 1.56 (≈ 1.56 µg/mL) | Stable | > 25 | – | ≥ 25 | 3.13 (≈ 3.13 µg/mL) | 3.13 (≈ 3.13 µg/mL) | > 25 | – | – | – | – | 4.29 | – | –
O=C(O)c1cn(C2CC2)c2cc(N3CCNCC3)c(F)cc2c1=O [CIPROFLOXACIN] | 0.125 (≈ 0.0414 µg/mL) | 0.156 (≈ 0.0517 µg/mL) | – | – | 0.156 (≈ 0.0517 µg/mL) | – | 0.125 (≈ 0.0414 µg/mL) | – | 0.156 (≈ 0.0517 µg/mL) | 0.25 (≈ 0.0828 µg/mL) | – | 0.125 (≈ 0.0414 µg/mL) | – | – | – | – | – | – | –
